Our source for the IC50 values is ChEMBL document CHEMBL2424619, “Small-molecule ligands of methyl-lysine binding proteins: optimization of selectivity for L3MBTL3” (J Med Chem, 2013).

Where only a bound is given, the exact number is not on record here.

Assay [1] concerns the target PHD finger protein 23 (Homo sapiens, UniProt Q9BUL5). As to the kind of experiment: Inhibition of PHF23 (unknown origin) after 30 mins by AlphaScreen assay. In a few lines:
(§1)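 AlphaScreen competition with histone peptide. Compounds in 3-fold, 10-point dilutions, top 10 or 30 μM; buffer 20 mM Tris pH 8.0, 25 mM NaCl, 2 mM DTT, 0.05% Tween-20. Protein-peptide mix 30 min RT, then streptavidin donor plus nickel-chelate acceptor beads (GST acceptor beads for GST-tagged PHF23, JARID1A) 30 min RT dark. Protein-free His6-biotin peptide counterscreen.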

The target of assay [2] is TP53-binding protein 1 (Homo sapiens, UniProt Q12888). The assay is described as follows: Inhibition of 53BP1 (unknown origin) after 30 mins by AlphaScreen assay. In short, it runs like this: (§2)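 AlphaScreen competition with histone peptide. Compounds in 3-fold, 10-point dilutions, top 10 or 30 μM; buffer 20 mM Tris pH 8.0, 25 mM NaCl, 2 mM DTT, 0.05% Tween-20. Protein-peptide mix 30 min RT, then streptavidin donor plus nickel-chelate acceptor beads (GST acceptor beads for GST-tagged PHF23, JARID1A) 30 min RT dark. […] Protein-free His6-biotin peptide counterscreen.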
TP53-binding protein 1, sequence (Q12888 whole entry): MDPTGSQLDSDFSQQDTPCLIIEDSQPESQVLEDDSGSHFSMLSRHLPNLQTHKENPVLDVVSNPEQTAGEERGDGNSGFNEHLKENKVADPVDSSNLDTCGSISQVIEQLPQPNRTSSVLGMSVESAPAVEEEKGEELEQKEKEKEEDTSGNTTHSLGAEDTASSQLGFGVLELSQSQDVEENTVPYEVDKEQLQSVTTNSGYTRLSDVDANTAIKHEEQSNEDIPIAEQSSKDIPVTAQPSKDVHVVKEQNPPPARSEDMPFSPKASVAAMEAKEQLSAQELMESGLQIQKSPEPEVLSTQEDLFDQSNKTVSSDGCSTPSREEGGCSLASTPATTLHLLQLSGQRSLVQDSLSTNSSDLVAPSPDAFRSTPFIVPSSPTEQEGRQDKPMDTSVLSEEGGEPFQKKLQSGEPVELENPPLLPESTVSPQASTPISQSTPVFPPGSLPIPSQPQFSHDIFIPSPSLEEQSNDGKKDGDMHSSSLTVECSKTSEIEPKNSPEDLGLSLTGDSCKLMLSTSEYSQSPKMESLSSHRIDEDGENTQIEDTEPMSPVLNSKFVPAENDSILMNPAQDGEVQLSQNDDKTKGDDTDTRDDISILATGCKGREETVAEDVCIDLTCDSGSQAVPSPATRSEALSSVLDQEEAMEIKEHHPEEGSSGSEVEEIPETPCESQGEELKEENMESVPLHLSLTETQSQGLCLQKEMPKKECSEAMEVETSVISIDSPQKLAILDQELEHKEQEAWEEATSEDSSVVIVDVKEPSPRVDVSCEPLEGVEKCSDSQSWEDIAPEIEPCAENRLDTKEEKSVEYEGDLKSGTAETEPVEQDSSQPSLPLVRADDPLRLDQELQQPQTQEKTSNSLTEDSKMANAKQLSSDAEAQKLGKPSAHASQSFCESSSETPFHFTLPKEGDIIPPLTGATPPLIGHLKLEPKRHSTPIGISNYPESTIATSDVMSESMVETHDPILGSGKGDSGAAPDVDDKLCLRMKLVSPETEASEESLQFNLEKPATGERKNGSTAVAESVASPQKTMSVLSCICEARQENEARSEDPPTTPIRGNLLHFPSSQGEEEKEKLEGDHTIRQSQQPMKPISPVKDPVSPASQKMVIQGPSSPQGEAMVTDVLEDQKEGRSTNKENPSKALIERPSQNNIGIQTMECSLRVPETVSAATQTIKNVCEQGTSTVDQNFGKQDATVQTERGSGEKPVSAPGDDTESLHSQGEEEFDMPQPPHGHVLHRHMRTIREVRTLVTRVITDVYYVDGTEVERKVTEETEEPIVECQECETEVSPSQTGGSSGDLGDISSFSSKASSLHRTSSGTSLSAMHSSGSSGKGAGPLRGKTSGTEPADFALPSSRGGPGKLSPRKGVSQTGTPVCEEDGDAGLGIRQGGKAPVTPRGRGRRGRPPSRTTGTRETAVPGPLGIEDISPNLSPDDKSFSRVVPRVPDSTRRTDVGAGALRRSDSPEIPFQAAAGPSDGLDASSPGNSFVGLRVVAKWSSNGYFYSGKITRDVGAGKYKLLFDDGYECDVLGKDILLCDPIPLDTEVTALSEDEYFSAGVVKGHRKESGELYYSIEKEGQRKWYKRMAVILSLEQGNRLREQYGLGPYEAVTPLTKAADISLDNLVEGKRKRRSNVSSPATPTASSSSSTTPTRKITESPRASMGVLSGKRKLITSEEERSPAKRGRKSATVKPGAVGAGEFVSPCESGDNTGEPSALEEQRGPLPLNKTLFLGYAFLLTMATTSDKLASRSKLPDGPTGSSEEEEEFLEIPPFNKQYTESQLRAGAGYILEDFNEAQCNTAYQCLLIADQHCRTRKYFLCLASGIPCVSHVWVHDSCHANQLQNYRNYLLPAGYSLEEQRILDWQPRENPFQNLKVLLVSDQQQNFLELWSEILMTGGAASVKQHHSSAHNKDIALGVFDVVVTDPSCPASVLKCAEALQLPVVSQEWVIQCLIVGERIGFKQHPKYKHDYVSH

The target in assay [3] is T1, E3 ubiquitin-protein ligase UHRF1 (Homo sapiens, UniProt Q96T88).
T1 sequence (Q96T88 whole entry): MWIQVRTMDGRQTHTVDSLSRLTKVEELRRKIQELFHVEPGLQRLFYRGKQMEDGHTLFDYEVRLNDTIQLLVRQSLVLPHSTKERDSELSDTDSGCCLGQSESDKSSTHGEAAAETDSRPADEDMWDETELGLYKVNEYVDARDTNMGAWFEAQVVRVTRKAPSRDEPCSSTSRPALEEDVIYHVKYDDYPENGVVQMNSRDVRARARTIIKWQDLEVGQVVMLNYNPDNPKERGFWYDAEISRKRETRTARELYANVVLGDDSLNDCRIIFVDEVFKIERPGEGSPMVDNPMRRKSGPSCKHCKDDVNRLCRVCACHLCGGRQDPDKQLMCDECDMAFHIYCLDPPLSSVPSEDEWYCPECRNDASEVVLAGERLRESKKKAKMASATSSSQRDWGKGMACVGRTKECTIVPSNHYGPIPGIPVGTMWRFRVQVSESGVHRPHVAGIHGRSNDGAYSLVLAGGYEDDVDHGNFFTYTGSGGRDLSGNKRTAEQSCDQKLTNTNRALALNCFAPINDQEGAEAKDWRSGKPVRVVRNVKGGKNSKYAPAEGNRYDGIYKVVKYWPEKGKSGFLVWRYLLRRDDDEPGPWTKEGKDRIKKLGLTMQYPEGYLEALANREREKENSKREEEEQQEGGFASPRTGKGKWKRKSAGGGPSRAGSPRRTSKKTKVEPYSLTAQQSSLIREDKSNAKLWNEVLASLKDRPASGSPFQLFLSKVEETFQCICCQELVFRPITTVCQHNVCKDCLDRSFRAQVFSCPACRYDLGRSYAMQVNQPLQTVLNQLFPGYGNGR
The assay is described as follows: Inhibition of UHRF1 (unknown origin) after 30 mins by AlphaScreen assay. In short, it runs like this: as §2

For assay [4], the target named is MBT domain-containing protein 1 (Homo sapiens, UniProt Q05BQ5). As to the kind of experiment: Inhibition of MBTD1 (unknown origin) after 30 mins by AlphaScreen assay. In a few lines:
as §1

Assay [5] has as its target T2, Lethal(3)malignant brain tumor-like protein 4 (Homo sapiens, UniProt Q8NA19).
T2 sequence (Q8NA19 whole entry): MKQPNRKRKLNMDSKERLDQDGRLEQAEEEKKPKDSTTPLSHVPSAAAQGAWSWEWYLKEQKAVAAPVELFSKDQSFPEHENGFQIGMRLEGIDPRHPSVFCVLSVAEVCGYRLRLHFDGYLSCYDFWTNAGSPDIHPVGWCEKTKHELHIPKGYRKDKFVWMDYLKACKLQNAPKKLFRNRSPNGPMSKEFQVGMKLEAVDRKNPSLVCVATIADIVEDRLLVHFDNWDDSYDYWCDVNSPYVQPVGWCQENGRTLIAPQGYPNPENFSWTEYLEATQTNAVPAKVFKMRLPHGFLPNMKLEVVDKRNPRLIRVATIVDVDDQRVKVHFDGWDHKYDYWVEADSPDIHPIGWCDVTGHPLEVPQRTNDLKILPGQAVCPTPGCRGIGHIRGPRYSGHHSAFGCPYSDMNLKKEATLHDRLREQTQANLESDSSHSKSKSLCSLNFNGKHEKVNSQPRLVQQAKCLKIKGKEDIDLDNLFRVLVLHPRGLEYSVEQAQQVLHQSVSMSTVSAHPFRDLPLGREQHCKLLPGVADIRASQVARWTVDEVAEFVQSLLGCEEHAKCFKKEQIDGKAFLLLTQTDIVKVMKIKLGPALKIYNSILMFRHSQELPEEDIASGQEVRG
The assay is described as follows: Inhibition of L3MBTL4 (unknown origin) after 30 mins by AlphaScreen assay. In a few lines:
as §1

Assay [6] deals with T3, Lethal(3)malignant brain tumor-like protein 3 (Homo sapiens, UniProt Q96JM7).
T3 sequence (Q96JM7 whole entry): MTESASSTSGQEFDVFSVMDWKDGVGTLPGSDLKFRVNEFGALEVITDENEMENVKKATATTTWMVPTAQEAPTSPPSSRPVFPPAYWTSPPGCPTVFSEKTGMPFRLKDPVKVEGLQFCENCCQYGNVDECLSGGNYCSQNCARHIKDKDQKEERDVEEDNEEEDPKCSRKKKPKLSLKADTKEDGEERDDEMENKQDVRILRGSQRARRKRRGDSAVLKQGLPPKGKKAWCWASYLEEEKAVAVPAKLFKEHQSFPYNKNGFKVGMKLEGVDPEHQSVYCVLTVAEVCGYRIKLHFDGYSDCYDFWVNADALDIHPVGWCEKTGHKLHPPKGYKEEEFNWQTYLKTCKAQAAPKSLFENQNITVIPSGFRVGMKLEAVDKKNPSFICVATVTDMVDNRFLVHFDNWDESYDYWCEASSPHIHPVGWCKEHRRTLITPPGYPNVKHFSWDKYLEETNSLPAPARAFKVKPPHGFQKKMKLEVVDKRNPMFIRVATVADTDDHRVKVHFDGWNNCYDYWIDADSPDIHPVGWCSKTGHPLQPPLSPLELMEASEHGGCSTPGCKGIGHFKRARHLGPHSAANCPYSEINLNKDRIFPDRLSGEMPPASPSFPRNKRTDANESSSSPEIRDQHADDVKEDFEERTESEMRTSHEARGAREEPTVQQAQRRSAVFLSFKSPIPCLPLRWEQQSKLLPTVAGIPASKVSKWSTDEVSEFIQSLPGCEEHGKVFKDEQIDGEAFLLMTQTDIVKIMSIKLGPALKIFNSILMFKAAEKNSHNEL
As to the kind of experiment: Inhibition of L3MBTL3 (unknown origin) after 30 mins by AlphaScreen assay. In short, it runs like this: as §1

Assay [7] concerns the target T3, Lethal(3)malignant brain tumor-like protein 3. As to the kind of experiment: Inhibition of L3MBTL3 (unknown origin) using H4K20me2 as substrate after 30 mins by LNCE-TR-FRET assay.

MBT domain-containing protein 1, sequence (Q05BQ5 whole entry, the tested form may be a part): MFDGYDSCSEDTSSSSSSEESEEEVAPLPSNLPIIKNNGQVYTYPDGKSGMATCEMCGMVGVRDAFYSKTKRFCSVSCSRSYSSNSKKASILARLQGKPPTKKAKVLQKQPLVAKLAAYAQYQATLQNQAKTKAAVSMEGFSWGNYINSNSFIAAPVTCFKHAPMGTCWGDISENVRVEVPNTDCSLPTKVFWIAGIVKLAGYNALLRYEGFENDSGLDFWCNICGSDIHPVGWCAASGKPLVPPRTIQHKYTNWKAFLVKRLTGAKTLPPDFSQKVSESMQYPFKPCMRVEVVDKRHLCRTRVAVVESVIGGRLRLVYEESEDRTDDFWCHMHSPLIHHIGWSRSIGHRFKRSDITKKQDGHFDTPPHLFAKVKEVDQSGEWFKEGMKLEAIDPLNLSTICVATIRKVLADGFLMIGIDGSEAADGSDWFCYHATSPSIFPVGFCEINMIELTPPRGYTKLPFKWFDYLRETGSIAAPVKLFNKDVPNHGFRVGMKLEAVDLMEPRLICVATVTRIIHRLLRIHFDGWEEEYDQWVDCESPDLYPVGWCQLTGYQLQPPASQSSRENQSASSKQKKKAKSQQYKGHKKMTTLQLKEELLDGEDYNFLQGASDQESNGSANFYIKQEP
PHD finger protein 23, sequence (Q9BUL5 whole entry): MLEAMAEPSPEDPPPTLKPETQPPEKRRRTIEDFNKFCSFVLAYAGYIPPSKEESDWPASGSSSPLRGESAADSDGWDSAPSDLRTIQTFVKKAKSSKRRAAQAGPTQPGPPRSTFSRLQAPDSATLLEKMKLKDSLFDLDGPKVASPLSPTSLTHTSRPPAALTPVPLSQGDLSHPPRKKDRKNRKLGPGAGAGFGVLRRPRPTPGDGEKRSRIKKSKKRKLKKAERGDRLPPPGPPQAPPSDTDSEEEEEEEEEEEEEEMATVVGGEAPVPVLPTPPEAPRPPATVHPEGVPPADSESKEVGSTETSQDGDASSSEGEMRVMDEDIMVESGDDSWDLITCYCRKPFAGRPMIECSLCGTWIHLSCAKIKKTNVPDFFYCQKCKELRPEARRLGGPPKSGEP

On to `CCN1Cc2ccc(NC(=O)c3ccc(C(=O)N4CCC(C5CCCN5)CC4)cc3Nc3ccccc3)cc2C1` (configuration not stated), for which the 50% inhibitory concentration (IC50) was over 10 µM in assay [1]; 3.5 µM in assay [2]; over 10 µM in assay [3]; 3.5 µM in assay [4]; over 10 µM in assay [5]; 0.17 µM in assay [6]. Besides, the IC50 in assay [7] was determined as 0.16 µM.
For `O=C(c1ccc(C(=O)N2CCC(N3CCCC3)CC2)c(C(=O)N2CCC(N3CCCC3)CC2)c1)N1CCC(N2CCCC2)CC1`, the IC50 in assay [1] was over 10 µM; in assay [2] it was 7.9 µM; in assay [3] it was over 10 µM; in assay [4] it was over 10 µM; in assay [5], over 10 µM; in assay [6], 0.12 µM. In assay [7], this compound showed an IC50 of 0.11 µM.
With `O=C(c1ccc(C(=O)N2CCC(N3CCCC3)CC2)cc1)N1CCC(N2CCCCCC2)CC1`, the half-inhibitory concentration (IC50) in assay [1] was over 10 µM; in assay [2] it was over 10 µM; in assay [3], over 10 µM; in assay [4], 9.7 µM; in assay [5], over 10 µM; in assay [6], 0.27 µM. Besides, half-maximal inhibition in assay [7] (IC50) was put at 0.21 µM.
On to `O=C(c1ccc(C(=O)N2CC3(CCNC3)C2)cc1)N1CCC(N2CCCC2)CC1`, for which the IC50 in assay [1] was over 10 µM; in assay [2], over 10 µM; in assay [3], over 10 µM; in assay [4], over 10 µM; in assay [5], over 10 µM; in assay [6] it was 3.6 µM. The IC50 in assay [7] is 2.7 µM.
Take `O=C(c1ccc(C(=O)N2CCC(N3CCCC3)CC2)c(-c2ccccc2)c1)N1CCC(N2CCCC2)CC1`: the concentration for half-maximal inhibition (IC50) was over 10 µM in assay [1]; over 10 µM in assay [2]; over 10 µM in assay [3]; over 10 µM in assay [4]; over 10 µM in assay [5]; 0.066 µM in assay [6]. This compound displayed an IC50 in assay [7] of 0.061 µM.
As for `O=C(c1ccc(C(=O)N2CC3CCC(C2)C3N2CCCC2)cc1)N1CC2CCC(C1)C2N1CCCC1` (configuration not stated), the half-maximal inhibitory concentration (IC50) in assay [1] is over 10 µM; in assay [2], over 10 µM; in assay [3] it was over 10 µM; in assay [4], over 10 µM; in assay [5], over 10 µM; in assay [6], 0.4 µM. In addition, the 50% inhibitory concentration (IC50) in assay [7] amounted to 0.28 µM.
As for `O=C(c1ccc(C(=O)N2CCC(N3CCCC3)CC2)cc1)N1CCC(N2CCCCC2)CC1`, the IC50 in assay [1] was over 10 µM; in assay [2], over 10 µM; in assay [3] it was over 10 µM; in assay [4] it was 10 µM; in assay [5], over 10 µM; in assay [6] it was 0.23 µM. In assay [7], this compound had a concentration for half-maximal inhibition (IC50) of 0.16 µM.
In the case of `O=C(c1ccc(C(=O)N2CCC(N3CCCC3)CC2)c(Cc2ccccc2)c1)N1CCC(N2CCCC2)CC1`, the IC50 in assay [1] is over 10 µM; in assay [2], over 10 µM; in assay [3], over 10 µM; in assay [4], 6.8 µM; in assay [5] it was over 10 µM; in assay [6], 0.048 µM. The IC50 in assay [7] was determined as 0.051 µM.
On to `Cc1cc(C(=O)N2CCC(N3CCCC3)CC2)c(C)cc1C(=O)N1CCC(N2CCCC2)CC1`, for which the IC50 is over 10 µM in assay [1]; over 10 µM in assay [2]; over 10 µM in assay [3]; over 10 µM in assay [4]; over 10 µM in assay [5]; 0.21 µM in assay [6]. In assay [7], this compound showed a 50% inhibitory concentration (IC50) of 0.24 µM.
`O=C(c1ccc(C(=O)N2CCC(N3CCCC3)CC2)c2ccccc12)N1CCC(N2CCCC2)CC1`: the IC50 in assay [1] was over 10 µM; in assay [2], 10.7 µM; in assay [3], over 10 µM; in assay [4], 5.7 µM; in assay [5], over 10 µM; in assay [6] it was 0.072 µM. The compound further displayed an IC50 in assay [7] of 0.043 µM.
Regarding `O=C(c1ccc(C(=O)N2CC3CCC(C2)C3N2CCCC2)cc1)N1CCC(N2CCCC2)CC1` (configuration not stated), the concentration for half-maximal inhibition (IC50) in assay [1] is over 10 µM; in assay [2] it was over 10 µM; in assay [3], over 10 µM; in assay [4], over 10 µM; in assay [5], over 10 µM; in assay [6], 0.16 µM. This compound also yielded an IC50 in assay [7] of 0.092 µM.
In the case of `CN1CCC(N2CCN(C(=O)c3ccc(C(=O)N4CCC(N5CCCC5)CC4)cc3)CC2)CC1`, the IC50 was over 10 µM in assay [1]; over 10 µM in assay [2]; over 10 µM in assay [3]; over 10 µM in assay [4]; over 10 µM in assay [5]; 0.83 µM in assay [6]. Moreover, half-maximal inhibition in assay [7] (IC50) was put at 0.77 µM.
Consider `O=C(c1ccc(C(=O)N2CCCC(N3CCCC3)CC2)cc1)N1CCCC(N2CCCC2)CC1` (configuration not stated), for which the IC50 is over 10 µM in assay [1]; over 10 µM in assay [2]; over 10 µM in assay [3]; over 10 µM in assay [4]; over 10 µM in assay [5]; 0.11 µM in assay [6]. This compound also displayed a half-inhibitory concentration (IC50) in assay [7] of 0.11 µM.
With `CN1CCN2CC(NC(=O)c3ccc(C(=O)N4CCC(N5CCCC5)CC4)cc3)CC2C1` (configuration not stated), the half-maximal inhibitory concentration (IC50) was over 10 µM in assay [1]; over 10 µM in assay [2]; over 10 µM in assay [3]; over 10 µM in assay [4]; over 10 µM in assay [5]; 4.6 µM in assay [6]. The compound also had an IC50 in assay [7] of 4.5 µM.
As to `C[N+]1(C2CCN(C(=O)c3ccc(C(=O)N4CCC(N5CCCC5)CC4)cc3)CC2)CCCC1`, the IC50 was over 10 µM in assay [1]; over 10 µM in assay [2]; over 10 µM in assay [3]; over 10 µM in assay [4]; over 10 µM in assay [5]; 0.14 µM in assay [6]. This compound registered an IC50 in assay [7] of 0.081 µM.
With `CC(C1CCN(C(=O)c2ccc(C(=O)N3CCC(N4CCCC4)CC3)cc2)CC1)N1CCN(C)CC1` (configuration not stated), the half-maximal inhibitory concentration (IC50) in assay [1] was over 10 µM; in assay [2], over 10 µM; in assay [3], over 10 µM; in assay [4], over 10 µM; in assay [5] it was over 10 µM; in assay [6], 0.3 µM. Also, the concentration for half-maximal inhibition (IC50) in assay [7] stood at 0.25 µM.
